Broadly, the IC50 is the concentration at which inhibition is half-maximal. In general, pKa refers to the pH at which an ionisable group is half protonated. A lower pKa goes with a stronger acid or weaker base.

The values below come from ChEMBL document CHEMBL1152488, “Synthesis and evaluation of pyrido[1,2-a]pyrimidines as inhibitors of nitric oxide synthases” (Eur J Med Chem, 2009).

SMILES strings stand for the structures. Activity calls are given as the source filed them. The rule behind the calls is not given here.

Data set [1] deals with Nitric oxide synthase 1 (Rattus norvegicus, UniProt P29476). Put plainly: Inhibition of rat recombinant nNOS expressed in Saccharomyces cerevisiae assessed as conversion of [gamma-14C]L-arginine to [14C]L-citrulline by radioactive assay. Put shortly:
(§1)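 CaCl2/CaM present for nNOS (S. cerevisiae) and eNOS (E. coli) but omitted for iNOS (E. coli). Citrulline separated by Dowex cation exchange, then scintillation counting.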

The target in data set [2] is T1, Nitric oxide synthase 3 (Bos taurus, UniProt P29473).
T1 sequence (P29473 whole entry): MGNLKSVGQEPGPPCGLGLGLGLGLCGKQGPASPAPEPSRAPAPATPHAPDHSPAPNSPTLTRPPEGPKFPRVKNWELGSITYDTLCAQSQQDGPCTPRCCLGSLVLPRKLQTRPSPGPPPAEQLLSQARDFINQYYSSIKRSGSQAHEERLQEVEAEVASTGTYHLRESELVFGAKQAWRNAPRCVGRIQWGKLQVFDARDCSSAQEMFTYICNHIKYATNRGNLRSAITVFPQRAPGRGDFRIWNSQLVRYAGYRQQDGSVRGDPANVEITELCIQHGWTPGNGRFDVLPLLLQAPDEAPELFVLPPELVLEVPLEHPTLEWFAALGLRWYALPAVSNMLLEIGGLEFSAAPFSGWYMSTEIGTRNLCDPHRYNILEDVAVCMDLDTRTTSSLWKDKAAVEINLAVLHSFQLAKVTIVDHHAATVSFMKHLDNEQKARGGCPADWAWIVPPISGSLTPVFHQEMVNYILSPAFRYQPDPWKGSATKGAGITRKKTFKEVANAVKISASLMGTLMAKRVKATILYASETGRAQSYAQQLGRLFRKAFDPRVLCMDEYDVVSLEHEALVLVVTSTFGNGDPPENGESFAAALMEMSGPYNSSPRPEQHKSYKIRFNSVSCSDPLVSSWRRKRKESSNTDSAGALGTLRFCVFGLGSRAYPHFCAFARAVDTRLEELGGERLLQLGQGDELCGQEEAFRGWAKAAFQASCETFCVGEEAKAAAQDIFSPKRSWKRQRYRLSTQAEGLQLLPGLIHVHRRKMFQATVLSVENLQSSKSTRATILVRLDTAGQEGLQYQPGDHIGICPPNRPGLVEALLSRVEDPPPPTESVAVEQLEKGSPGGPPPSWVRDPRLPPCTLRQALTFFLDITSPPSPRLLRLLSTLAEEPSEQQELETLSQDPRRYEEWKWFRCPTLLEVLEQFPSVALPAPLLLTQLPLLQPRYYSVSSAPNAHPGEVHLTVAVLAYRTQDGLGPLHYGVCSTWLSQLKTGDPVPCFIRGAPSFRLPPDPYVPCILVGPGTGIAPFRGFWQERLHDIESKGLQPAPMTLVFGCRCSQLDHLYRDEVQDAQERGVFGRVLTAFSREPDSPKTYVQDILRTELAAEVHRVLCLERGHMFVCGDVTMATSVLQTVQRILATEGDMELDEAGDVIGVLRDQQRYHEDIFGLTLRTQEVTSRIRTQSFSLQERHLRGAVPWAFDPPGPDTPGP
In words: Inhibition of bovine recombinant eNOS expressed in Escherichia coli assessed as conversion of [gamma-14C]L-arginine to [14C]L-citrulline by radioactive assay. Put shortly:
as §1

Data set [3] is described as follows: Dissociation constant, pKa of the compound. The data set is classed as physicochemical. Put shortly:
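UV spectrophotometric titration. Compound dissolved in 10% aqueous methanol, then mixed 1:1 with NaOH (0.002–6 M) and 1 M HCl to a final 150 µM. Absorbance read at 312 nm across the pH series.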

Data set [4] concerns the target T2, Nitric oxide synthase, inducible (Mus musculus) (UniProt P29477).
T2 sequence (whole entry): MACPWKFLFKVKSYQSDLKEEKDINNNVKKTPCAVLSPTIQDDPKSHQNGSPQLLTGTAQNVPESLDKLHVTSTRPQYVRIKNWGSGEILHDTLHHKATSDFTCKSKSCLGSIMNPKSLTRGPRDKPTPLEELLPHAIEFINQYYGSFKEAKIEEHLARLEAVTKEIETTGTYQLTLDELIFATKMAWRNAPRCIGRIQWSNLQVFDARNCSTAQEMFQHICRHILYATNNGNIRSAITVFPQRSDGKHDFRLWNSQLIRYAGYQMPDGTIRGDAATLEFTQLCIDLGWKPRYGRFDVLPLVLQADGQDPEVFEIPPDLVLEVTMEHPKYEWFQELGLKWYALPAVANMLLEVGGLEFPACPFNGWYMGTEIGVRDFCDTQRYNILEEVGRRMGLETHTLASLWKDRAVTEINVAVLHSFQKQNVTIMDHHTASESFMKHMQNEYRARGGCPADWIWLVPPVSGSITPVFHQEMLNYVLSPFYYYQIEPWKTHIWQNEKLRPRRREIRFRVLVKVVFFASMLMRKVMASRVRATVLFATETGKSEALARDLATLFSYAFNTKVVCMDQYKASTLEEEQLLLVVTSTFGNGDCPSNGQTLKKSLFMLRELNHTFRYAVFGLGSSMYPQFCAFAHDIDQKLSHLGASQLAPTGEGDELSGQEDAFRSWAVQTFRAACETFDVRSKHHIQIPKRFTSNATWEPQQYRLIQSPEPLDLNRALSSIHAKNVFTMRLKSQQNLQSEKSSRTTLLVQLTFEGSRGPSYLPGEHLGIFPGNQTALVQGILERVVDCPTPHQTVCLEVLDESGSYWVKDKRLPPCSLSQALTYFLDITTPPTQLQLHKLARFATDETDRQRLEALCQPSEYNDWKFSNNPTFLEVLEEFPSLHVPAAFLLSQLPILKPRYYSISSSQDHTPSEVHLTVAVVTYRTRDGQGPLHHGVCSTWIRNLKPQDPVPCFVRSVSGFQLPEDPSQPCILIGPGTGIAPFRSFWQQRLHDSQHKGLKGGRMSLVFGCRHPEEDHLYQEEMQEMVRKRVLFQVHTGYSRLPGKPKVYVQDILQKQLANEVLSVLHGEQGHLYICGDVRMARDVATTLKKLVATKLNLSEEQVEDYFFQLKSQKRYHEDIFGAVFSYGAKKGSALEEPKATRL
Put plainly: Inhibition of mouse iNOS expressed in insect Sf9 cells at 1 mM preincubated for 15 mins followed by compound dilution.

The target of data set [5] is T3, Nitric oxide synthase, inducible (Mus musculus, UniProt P29477).
T3 sequence (P29477 whole entry): T2 sequence (whole entry)
Put plainly: Inhibition of mouse recombinant iNOS expressed in Escherichia coli assessed as conversion of [14C]L-arginine to [14C]L-citrulline by radioactive assay.

For data set [6], the target named is T3, Nitric oxide synthase, inducible. In words: Inhibition of mouse recombinant iNOS expressed in Escherichia coli assessed as NADPH consumption after 2 mins by spectrophotometry. Put shortly:
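Murine iNOS from E. coli (15–50 nM final) in 50 mM Hepes pH 7.4 with 5 mM DTT, 100 µM CaCl2, 200 µM NADPH, 10 µM H4B, 100 µM L-arginine and 100 µM compound. Cofactors and compound preincubated 2 min at 37 °C, enzyme added, and A340 followed for 3 min (ε 6.2 mM-1 cm-1). Given as % of 1% DMSO control NADPH oxidase rate.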

Chain of Nitric oxide synthase 1 (P29476 whole entry): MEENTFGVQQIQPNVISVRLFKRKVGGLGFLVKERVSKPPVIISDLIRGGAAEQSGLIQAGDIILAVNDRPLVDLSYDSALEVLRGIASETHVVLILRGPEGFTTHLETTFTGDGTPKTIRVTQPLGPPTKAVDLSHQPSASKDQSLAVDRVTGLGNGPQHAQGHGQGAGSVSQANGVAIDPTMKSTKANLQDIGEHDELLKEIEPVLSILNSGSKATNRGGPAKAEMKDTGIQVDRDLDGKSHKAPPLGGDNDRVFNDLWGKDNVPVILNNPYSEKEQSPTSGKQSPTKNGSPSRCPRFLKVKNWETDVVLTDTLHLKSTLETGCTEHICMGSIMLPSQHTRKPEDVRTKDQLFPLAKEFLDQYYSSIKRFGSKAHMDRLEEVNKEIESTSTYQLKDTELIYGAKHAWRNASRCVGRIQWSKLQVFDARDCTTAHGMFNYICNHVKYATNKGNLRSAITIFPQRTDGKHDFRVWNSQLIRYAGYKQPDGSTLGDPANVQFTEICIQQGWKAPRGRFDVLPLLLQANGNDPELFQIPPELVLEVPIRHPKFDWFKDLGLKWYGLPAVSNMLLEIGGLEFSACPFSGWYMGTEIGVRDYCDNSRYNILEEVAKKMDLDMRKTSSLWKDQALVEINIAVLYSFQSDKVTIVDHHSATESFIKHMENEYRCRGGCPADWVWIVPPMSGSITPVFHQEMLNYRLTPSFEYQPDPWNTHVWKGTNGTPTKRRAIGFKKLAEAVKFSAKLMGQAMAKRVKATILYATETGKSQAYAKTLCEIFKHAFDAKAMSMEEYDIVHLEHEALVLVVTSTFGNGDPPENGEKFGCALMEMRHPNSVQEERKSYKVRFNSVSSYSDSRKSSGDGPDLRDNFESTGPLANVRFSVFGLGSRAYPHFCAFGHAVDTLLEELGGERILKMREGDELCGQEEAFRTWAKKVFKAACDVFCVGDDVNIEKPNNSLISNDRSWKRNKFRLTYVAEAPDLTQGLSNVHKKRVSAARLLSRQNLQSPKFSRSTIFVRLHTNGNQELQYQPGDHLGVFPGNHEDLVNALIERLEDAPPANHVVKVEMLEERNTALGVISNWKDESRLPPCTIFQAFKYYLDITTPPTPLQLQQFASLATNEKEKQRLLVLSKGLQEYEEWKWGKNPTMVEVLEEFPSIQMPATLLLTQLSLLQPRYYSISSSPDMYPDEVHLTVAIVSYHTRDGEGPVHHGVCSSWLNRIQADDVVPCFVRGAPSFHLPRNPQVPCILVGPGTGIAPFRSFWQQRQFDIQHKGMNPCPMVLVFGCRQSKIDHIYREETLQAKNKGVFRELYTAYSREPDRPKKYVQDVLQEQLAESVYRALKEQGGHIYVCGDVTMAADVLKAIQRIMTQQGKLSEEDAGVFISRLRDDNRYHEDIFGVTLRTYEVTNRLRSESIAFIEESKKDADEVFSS

As to `CC1=CC2=NCC(C(=O)c3ccc4cc(C)ccc4c3)CN2C(C)=C1.[O-][Cl+3]([O-])([O-])O` (configuration not stated), the IC50 was 60 µM in data set [1] and 53 µM in data set [2].
In the case of `O=C(c1ccc(Br)cc1)C1CN=C2C=CC=CN2C1` (configuration not stated), the pKa in data set [3] was 12.4.
Turning to `COc1ccc(-c2ccc(C(=O)C3CN=C4C=C(C)C=CN4C3)cc2)cc1.Cl` (configuration not stated), the IC50 in data set [1] worked out at 87 µM; in data set [2], 60 µM.
As to `CC1=CC2=NCC(C(=O)c3ccc(-c4ccc(Br)cc4)cc3)CN2C=C1.[O-][Cl+3]([O-])([O-])O` (configuration not stated), in data set [4], the outcome was inactive. For the same compound, in data set [5], the IC50 came out at 28 µM.
For the compound `CC1=CC2=NCC(C(=O)c3ccc(OCc4ccc(Cl)cc4)cc3)CN2C=C1.[O-][Cl+3]([O-])([O-])O` (configuration not stated), in data set [2], the IC50 worked out at 12 µM.
`CC1=CC2=NCC(C(=O)c3ccc(-c4ccc(Br)cc4)cc3)CN2C(C)=C1` (configuration not stated): the IC50 in data set [2] was determined as 188 µM.
With `CC1=CC2=NCC(C(=O)c3ccc(-c4ccc(C#N)cc4)cc3)CN2C=C1.Cl` (configuration not stated), the values for the IC50 in data set [1], in data set [6] and in data set [2] were 128 µM, 11 µM and 12 µM, respectively.
